An excerpt weighted towards active compounds, which were near 2.6% of everything screened.
MLL AF4-AF9 inh = inhibitors of AF4 peptide binding to AF9, primary screen, biochemical, AlphaScreen, biotin-AF4 peptide, FLAG-AF9, single point. AID 651704, 2012. inhibition, % at 10 µM. actives 0.47% (n = 350,000);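 active means every replicate reaching a set inhibition limit, whatever the replicate mean, cut at about 25% in these data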;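 further: 0% = plate neutral control median and 100% = total signal loss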
INS-1E GSIS act = GLuc luminescence reporter in INS-1E cells, primary screen for activators of glucose-dependent secretion of insulin; INS-1E GLuc reporter insulin secretion, 2-3 h; activation, % at 16.6 µM; actives 0.61% (n = 370,000); AID 743287, 2014;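 active means lowest replicate activation of at least 40%, so every replicate reaches that level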;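 further: 0% = median of neutral control wells and 100% = median of IBMX positive control wells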
Ecoli rRNA inh = reduced GFP signal of wild-type E. coli, primary screen, bacterial rRNA inhibitor project, GFP/RFP fluorescence, OD600, single point; E. coli WT GFP vs humanized-ribosome RFP mutants, 24 h; stronger effect = lower value; DMSO median 0, no signal -100; GFP signal change (wild-type ribosome), % (no concentration beside the values); actives 1.6% (n = 350,000); AID 720706, 2013;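 active means significant combined selectivity score with lowered wild-type GFP, culture density cut under 30%, mutant RFP and density less affected; inactive means any of these conditions unmet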
RAD54 branch = inhibitors of human RAD54 branch migration, primary screen, biochemical, fluorescence, single point; DNA repair and recombination protein RAD54-like (Homo sapiens), Q92698; RAD54 Holliday junction branch migration, FAM/BHQ fluorescence; inhibition, % at 10.4 µM; actives 0.14% (n = 360,000); AID 602329, 2012;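 active means mean normalized replicate activity at least 40 and at least half of replicates scoring 40 or more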;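 further: 0% = median of neutral control wells and 100% = median of positive control wells; inhibitors cause a drop in the FAM fluorescence signal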
E-sel inducer = E-selectin induction in HUVECs, primary screen, imaging, HUVEC, immunofluorescence imaging, single point; P16581; normalized: neutral wells 0, TNF-alpha wells 100; activation, % at 7.58 µM; actives 0.37% (n = 260,000);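 active means mean E-selectin-positive cell signal at least 10% of the positive control, reached in at least 60% of replicates, without over 20% cell loss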
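assay system = HUVEC, human umbilical vein endothelial cells | input = 3,000 HUVEC seeded per well | medium = EGM-2 growth medium on 0.1% gelatin-coated wells | dosing = one compound dose added by pin transfer | signal = immunofluorescence imaging | read-out basis = % PE-positive cells | control set = TNF-alpha, DMSO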
RAD52 anneal inh = RAD52 DNA annealing inhibitors, primary screen, biochemical, FRET, single point, set 2 | actives 0.46% (n = 360,000) | inhibition, % at 18.7 µM | DNA repair protein RAD52 homolog (Homo sapiens), P43351 | recombinant RAD52 DNA annealing, FRET fluorescence;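 active means every replicate showing at least 50% inhibition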
Active calls of the source: *; . = not tested or not shown.

SMILES	MLL AF4-AF9 inh	INS-1E GSIS act	Ecoli rRNA inh	RAD54 branch	E-sel inducer	RAD52 anneal inh
O=C(/C=C\Nc1ccc(S(=O)(=O)Nc2ncccn2)cc1)c1cccc2ccccc12	-3	-4	-20*	.	.	-23
Cc1noc(C)c1S(=O)(=O)Nc1ccc2c(c1)C(=O)N([C@H](C)CO)C[C@@H](C)[C@@H](CN(C)S(=O)(=O)c1ccc(F)cc1)OCCCC[C@H](C)O2	-1	-6	1	1	0	60*
O=C(OCC(=O)N1CCc2ccccc2C1)c1ccc(Cl)c([N+](=O)[O-])c1	-1	-10	-7	3	0	-22
CN(c1cccc(NC(=O)c2ccc(N(C)S(=O)(=O)c3ccccc3)cc2)c1)S(C)(=O)=O	3	-16	-17*	.	-1	-4
CC(C)(C)c1ccc(-c2cn(-c3ccc(Br)cc3)c3[n+]2CCCS3)cc1	4	-51	-50*	.	-9	7
COc1ccc(S(=O)(=O)CCC(=O)N2c3ccccc3CC2C)cc1 (centres undefined)	.	.	.	27	.	.
COc1ccc(NC(=O)N(C)C[C@H]2Oc3ccc(NC(=O)c4ccncc4)cc3CC(=O)N([C@H](C)CO)C[C@@H]2C)cc1	-2	10	2	-6	41*	0
O=C(Nc1cc(F)ccc1F)N1[C@@H]2CNC[C@H]1C2c1ccc(-c2ccncc2)cc1 (some centres undefined)	-1	4	-1	.	0	5
CCOc1ncccc1C(=O)Nc1ncc(C)s1	-1	110*	4	.	14	0
COc1cc(C(=O)Nc2ccc3nc(N4CCN(C)CC4)cc(C)c3c2)cc(OC)c1OC	12	16	-9	44	0	56*
Fc1cccc(CN2[C@@H]3CNC[C@H]2C3c2ccc(-c3ccccc3)cc2)c1 (some centres undefined)	.	-16	-2	.	0	31
C[C@@H]1CN([C@H](C)CO)C(=O)c2cccc(NC(=O)Nc3cccc4ccccc34)c2O[C@H]1CN(C)S(=O)(=O)c1cn(C)cn1	-2	-3	-3	4	0	13
C[C@H]1CN([C@@H](C)CO)C(=O)c2cccc(NS(C)(=O)=O)c2O[C@H]1CN(C)CC1CC1	-8	18	6	10	1	5
O=C(C[C@@H]1CC[C@@H]2[C@H](COC[C@@H](O)CN2S(=O)(=O)c2ccccc2)O1)NCc1ccc(-c2ccccc2)cc1	24	-2	-8	-5	0	89*
COc1ccc(Cl)cc1-n1c(=S)sc2c(=O)[nH]c(SCC(=O)C(C)(C)C)nc21	5	-40	-24*	-5	0	-11
CCN(CC)C(=O)c1cn(-c2cccc(OC)c2)c(=O)c2ccccc12	-1	.	3	-17	67*	-7
COc1ccc(NC(=O)Nc2ccc3c(c2)[C@H]2C[C@@H](CC(=O)NCc4ccc5c(c4)OCO5)O[C@@H](CO)[C@H]2O3)cc1	-2	10	1	.	0	4
CCN1[C@@H]2Cn3c(ccc(-c4cccc(F)c4)c3=O)[C@H]1[C@@H](C(=O)NCCCN(C)C)[C@@H]2CO	-6	16	4	2	0	11
Cc1ccc(NC(=S)Nc2ccc3cn[nH]c3c2)cc1	.	-3	.	.	.	.
C[C@H](CO)N1C[C@H](C)[C@H](CN(C)C(=O)Nc2ccc(C(F)(F)F)cc2)Oc2ccc(NS(=O)(=O)c3ccc(F)cc3)cc2CC1=O	3	-12	-1	3	0	3
COc1ccc2c3c(n(C)c2c1)[C@@H](CO)N(Cc1ccccc1)CC31CCN(C)CC1	8	3	1	.	0	.
COC(=O)N1CCCCC1c1cc(C(=O)NCc2ccc(Cl)c(Cl)c2)no1 (centres undefined)	3	73*	3	1	0	-15
Cc1cc(=O)oc2cc(OCC(=O)NC3CCN(Cc4ccccc4)CC3)ccc12	2	13	5	0	.	-14
